Measured values of several laboratories.
Protocols differ between the studies behind these lines. pIC50: −log10 of the molar value.
Organism: Plasmodium falciparum
Effect on: parasite growth

Compound | test | system | setting | quantity | value
CO[C@H]1/C=C/O[C@@]2(C)Oc3c(C)c(O)c4c(O)c(c(/C=N/N5CCN(C)CC5)c(O)c4c3C2=O)NC(=O)/C(C)=C\C=C[C@H](C)[C@H](O)[C@@H](C)[C@@H](O)[C@@H](C)[C@H](OC(C)=O)[C@@H]1C | SYBR Green |  | blood stage | pIC50 | 5.11
Clc1ccc2c(c1)nc(NCCNCc1ccncc1)n2Cc1ccccc1 |  | NF54 | blood stage | pIC50 | 5.64
CCCCCCCCCCCCCC(O)CC(O)CO (centres unmarked) |  | W2 | drug-resistant strain, blood stage | IC50 | 40.8 µg/mL
Fc1ccc(-c2nc3c(N4CCCN(CC5CC5)CC4)nccc3[nH]2)cc1F |  | NF54 | blood stage | pIC50 | 7.70
Cc1cccc(C(=O)O)c1NC(=O)c1ccccc1-c1ccccc1 | resazurin | NF54 | 48 h, gametocyte | pIC50 | < 5.00
C[C@@H]1CC[C@H]2[C@@H](C)C(=O)O[C@@H]3O[C@@]4(C)CC[C@@H]1[C@]32OO4 |  | W2 | 72 h, drug-resistant strain, blood stage | IC50 | 0.0038 µg/mL
COC1=CC(c2ccc[nH]2)=NC1=Cc1ccc(CCCCCCCCCCCO)[nH]1 |  | D6 | blood stage | pIC50 | 7.23
O=C(Nc1ccccc1C(=O)O)c1ccc(-c2ccc(F)cc2)cc1 | resazurin | NF54 | 48 h, gametocyte | pIC50 | < 5.00
NCCCCNc1nc2cc(Cl)ccc2n1Cc1ccccc1 |  | NF54 | blood stage | pIC50 | 5.87
COc1cccc(N2CCN(C3=Nc4c(F)cccc4[C@H](CC(=O)O)N3c3cc(C(F)(F)F)ccc3OC)CC2)c1 | SYBR Green |  | blood stage | pIC50 | 5.00
O=C1C(O)=C([C@H]2CC[C@H](c3ccc(Cl)cc3)CC2)C(=O)c2ccccc21 |  | 3D7 | 72 h, blood stage | pIC50 | 9.40
O=C(O)c1ccccc1NC(=O)c1ccccc1-c1ccccc1 | resazurin | NF54 | 48 h, gametocyte | pIC50 | < 5.00
C/C=C/C=C/C=C/c1c(O)cc(CC=C(C)C)c(O)c1C=O |  | W2 | 72 h, drug-resistant strain, blood stage | IC50 | 1.1 µg/mL
O=C(Nc1ccc2c(c1)B(O)OC2)Nc1ccc(F)c(C(F)(F)F)c1 |  | NF54 | blood stage | pIC50 | 5.51
C[C@@]12CC[C@@H](O)[C@]3(C)C4=CC(=O)OCC4=C[C@@H](OC1=O)C23 (some centres unmarked) |  | D6 | 72 h, blood stage | IC50 | 0.9 µg/mL
CCN(CC)CCCC(C)Nc1ccnc2cc(Cl)ccc12 (centres unmarked) | ELISA | 3D7 | blood stage | pIC50 | 8.13
COc1nc2ccc(Br)cc2cc1[C@@H](c1ccccc1)[C@@](O)(CCN(C)C)c1cccc2ccccc12 | SYBR Green |  | blood stage | pIC50 | 5.96
CCN(CC)CCCC(C)Nc1ccnc2cc(Cl)ccc12 (centres unmarked) |  | NF54 | blood stage | pIC50 | 8.10
C#CCCCCCCCCC=CCC(O)CC(O)CO (centres unmarked) |  | W2 | drug-resistant strain, blood stage | IC50 | > 47.6 µg/mL
Brc1ccc2c(c1)nc(C1CCNCC1)n2Cc1ccccc1 |  | NF54 | blood stage | pIC50 | 7.55
CCN(CC)CCCC(C)Nc1ccnc2cc(Cl)ccc12 (centres unmarked) |  | D10 | 72 h | pIC50 | 7.70

Compound | test | system | setting | quantity | value
O=C(O)c1cc(-c2ccc(Br)cc2)nc2ccc(Cl)cc12 | SYBR Green |  | blood stage | pIC50 | 4.22
COc1cc(C)c(-c2ccc(O)c3c2C[C@@H](C)N[C@@H]3C)c2cccc(O)c12 (single isomer, unassigned) | SYBR Green | NF54 | blood stage | pIC50 | 7.42
CC[C@@H](C)[C@H]1O[C@@H](c2c(O)c(-c3ccccc3)cn(O)c2=O)[C@H](C)C[C@@H]1C |  | W2 | 72 h, drug-resistant strain, blood stage | IC50 | 0.2 µg/mL
CCc1ccc(C2=NC(=Cc3ccc(CCCCCCCCCC(C)O)[nH]3)C(OC)=C2)[nH]1 (centres unmarked) |  | D6 | blood stage | pIC50 | 7.77
COc1ccc2[nH]c(-c3ccc(Cc4ccc(OC(F)(F)F)cc4)cc3)c(C)c(=O)c2c1 |  | 3D7 | blood stage | pIC50 | < 6.46
FC(F)(F)c1ccc(CNCCNc2nc3cc(Cl)ccc3n2Cc2ccccc2)cc1 |  | NF54 | blood stage | pIC50 | 5.56
C#CCCCCCCCCCCCC(O)CC(O)CO (centres unmarked) |  | W2 | drug-resistant strain, blood stage | IC50 | 32.5 µg/mL
O=C(Nc1ccnc(C(F)(F)F)c1)Nc1cccc2c1OC(F)(F)O2 |  | NF54 | blood stage | pIC50 | 6.15
Cc1cccc(C(=O)O)c1NC(=O)c1cccc(-c2ccccc2)c1 | resazurin | NF54 | 48 h, gametocyte | pIC50 | 6.18
c1ccc(Cn2c(N3CCNCC3)nc3cc(-c4cc[nH]n4)ccc32)cc1 |  | NF54 | blood stage | pIC50 | < 5.00
CN1CCN(C2CCN(c3nccc4[nH]c(-c5cc(F)cc(F)c5)nc34)CC2)CC1 |  | NF54 | blood stage | pIC50 | > 7.00
c1ccc(Cn2c(N3CCNCC3)nc3cc(-c4ccncc4)ccc32)cc1 |  | NF54 | blood stage | pIC50 | 5.78
Cc1cc(NCCc2ccccc2)nc(N=C(N)Nc2ccc(Cl)cc2)n1 | SYBR Green |  | blood stage | pIC50 | 6.55
O=C(Nc1c(F)cccc1C(=O)O)c1cccc(-c2ccccc2)c1 | resazurin | NF54 | 48 h, gametocyte | pIC50 | < 5.00
C[C@@H](c1cc(Cl)cc(Cl)c1)N(C)c1ncc2c(N)nc(N)nc2n1 | SYBR Green |  | blood stage | pIC50 | 5.09
Clc1ccc2c(c1)nc(NCCNCc1ccccc1)n2Cc1ccccc1 |  | NF54 | blood stage | pIC50 | 7.07
O=C(Nc1ccccc1-c1nc2c(C(=O)O)cccc2o1)c1ccccc1 | SYBR Green |  | blood stage | pIC50 | 4.12
C[C@H]1[C@@H](O)O[C@@H]2O[C@@]3(C)CC[C@H]4[C@H](C)CC[C@@H]1[C@@]24OO3 |  | 3D7 | 72 h, blood stage | pIC50 | 8.24
Cc1onc(-c2ccccc2)c1-c1ccc(S(N)(=O)=O)cc1 | SYBR Green |  | blood stage | pIC50 | < 4.00
C[C@@H]1CC[C@H]2[C@@H](C)C(=O)O[C@@H]3O[C@@]4(C)CC[C@@H]1[C@]32OO4 |  | W2 | drug-resistant strain, blood stage | IC50 | 0.009 µg/mL
